Source: ChEMBL document CHEMBL2311261, “Biocatalytic synthesis, structural elucidation, antioxidant capacity and tyrosinase inhibition activity of long chain fatty acid acylated derivatives of phloridzin and isoquercitrin” (Bioorg Med Chem, 2013)

What was measured:
[1] = test system: Radical scavenging activity; experiment: Antioxidant activity assessed as DPPH radical scavenging activity; format: functional
Summary of the method: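 Test compounds at a series of concentrations in DMSO/chloroform/methanol (1:8:4), mixed 1:1 (v/v) with 0.2 mM DPPH and incubated 30 min at 25 °C. Absorbance read at 520 nm from 0 s and every 300 s until plateau. Run in triplicate.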

[2] = Antioxidant activity assessed as Trolox equivalents of 0.001 mmol/L solution by ORAC assay; format: functional
[3] = Antioxidant activity assessed as Trolox equivalents of 1 mmol/L solution by FRAP assay; format: functional
Summary of the method: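 FRAP reagent made daily from 300 mmol l⁻¹ acetate buffer (pH 3.6), 10 mmol l⁻¹ TPTZ and 20 mmol l⁻¹ FeCl3 (10:1:1). Trolox calibration 50–1000 μmol l⁻¹. Result given as Trolox equivalents of a 1 mmol l⁻¹ solution. Run in triplicate.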

[4] = test system: tyrosinase (Agaricus bisporus); experiment: Inhibition of mushroom tyrosinase using L-DOPA substrate at 100 uM
[5] = test system: tyrosinase (Agaricus bisporus); experiment: Inhibition of mushroom tyrosinase using L-DOPA substrate at 10 uM
[6] = test system: tyrosinase (Agaricus bisporus); experiment: Inhibition of mushroom tyrosinase using L-DOPA substrate at 1000 uM
[7] = Antioxidant activity assessed as Trolox equivalents of 0.01 mmol/L solution by ORAC assay; format: functional

IC50 [1] [µM] | inhibition [4] [%] | inhibition [5] [%] | inhibition [6] [%] | SMILES | Activity [2] [µmol/L] | Activity [3] [µmol/L] | Activity [7] [µmol/L]
17.9 |  |  |  | O=c1c(O[C@@H]2O[C@H](CO)[C@@H](O)[C@H](O)[C@H]2O)c(-c2ccc(O)c(O)c2)oc2cc(O)cc(O)c12 [ISOQUERCETIN] | 473 | 1500 | 
60.4 | 73.3 | 32.1 | 80.6 | CCCCC/C=C\C/C=C\CCCCCCCC(=O)OC[C@H]1O[C@@H](Oc2c(-c3ccc(O)c(O)c3)oc3cc(O)cc(O)c3c2=O)[C@H](O)[C@@H](O)[C@@H]1O | 491 | 340 | 
97.9 | 78.8 | 55.8 | 85.5 | CC/C=C\C/C=C\C/C=C\CCCCCCCC(=O)OC[C@H]1O[C@@H](Oc2c(-c3ccc(O)c(O)c3)oc3cc(O)cc(O)c3c2=O)[C@H](O)[C@@H](O)[C@@H]1O | 490 | 614 | 
38.2 | 47.5 | 38.9 | 62.4 | CCCCCCCC/C=C\CCCCCCCC(=O)OC[C@H]1O[C@@H](Oc2c(-c3ccc(O)c(O)c3)oc3cc(O)cc(O)c3c2=O)[C@H](O)[C@@H](O)[C@@H]1O | 265 | 536 | 
42 |  |  |  | CCCCCCCCCCCCCCCCCC(=O)OC[C@H]1O[C@@H](Oc2c(-c3ccc(O)c(O)c3)oc3cc(O)cc(O)c3c2=O)[C@H](O)[C@@H](O)[C@@H]1O | 310 | 622 | 
1490 |  |  |  | O=C(CCc1ccc(O)cc1)c1c(O)cc(O)cc1O[C@@H]1O[C@H](CO)[C@@H](O)[C@H](O)[C@H]1O [PHLORIZIN] |  |  | 120
